Compound activity deposited in PubChem by several laboratories.
MC4R ag barr: MC4R agonists recruiting beta-arrestin, primary screen, cell-based, luminescence, agonist arm of biased-ligand search | activation, % at 8.9 µM | 360,000 tested, 0.98% active | AID 540308, 2011 | U2OS MC4R beta-arrestin complementation; percent of melanotan II response, DMSO zero;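 active means activation above a per-plate cutoff, the mean activation of sample wells on that plate plus 3 SD, cut at about 8% in these data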
Target sequence (P32245 whole entry, looked up): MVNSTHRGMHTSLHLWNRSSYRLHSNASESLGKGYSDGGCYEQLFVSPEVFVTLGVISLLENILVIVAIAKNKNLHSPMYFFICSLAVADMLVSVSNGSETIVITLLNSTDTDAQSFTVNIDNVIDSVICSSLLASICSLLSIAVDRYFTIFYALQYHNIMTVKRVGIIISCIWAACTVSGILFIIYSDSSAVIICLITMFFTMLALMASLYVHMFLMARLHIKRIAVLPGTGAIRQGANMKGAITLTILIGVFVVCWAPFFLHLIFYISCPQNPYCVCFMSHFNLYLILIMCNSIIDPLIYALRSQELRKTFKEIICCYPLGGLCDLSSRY
EBI2 antag: EBI2 receptor antagonists, beta-arrestin recruitment, primary screen, cell-based, luminescence, 7a,25-OHC stimulation, uHTS | G-protein coupled receptor 183 (Homo sapiens), P32249 | 7a,25-OHC stimulated | inhibition, % at 5 µM | 360,000 tested, 0.81% active | AID 651636, 2012; in the data active means inhibition above about 38%;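 further: enzyme fragment complementation signal reports receptor beta-arrestin coupling in cells; 0% = agonist plus DMSO wells and 100% = wells without agonist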
Target sequence (P32249 whole entry, looked up, the tested form may be a part): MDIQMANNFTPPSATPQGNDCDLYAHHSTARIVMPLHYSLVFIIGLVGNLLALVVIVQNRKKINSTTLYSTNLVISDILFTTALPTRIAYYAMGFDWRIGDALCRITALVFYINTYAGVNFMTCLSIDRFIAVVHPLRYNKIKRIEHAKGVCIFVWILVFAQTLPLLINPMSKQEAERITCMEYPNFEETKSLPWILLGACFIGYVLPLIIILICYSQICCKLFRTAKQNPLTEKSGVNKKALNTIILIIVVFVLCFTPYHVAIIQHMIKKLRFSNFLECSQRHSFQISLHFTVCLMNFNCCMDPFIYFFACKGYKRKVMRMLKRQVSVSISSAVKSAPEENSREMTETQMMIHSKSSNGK
Myeloid diff 2: induction of myeloid progenitor differentiation, primary screen, cell-based, flow cytometry, MLPCN library | ER-HoxA9 myeloid progenitors, lysozyme-GFP differentiation | calls only at 10 µM | 360,000 tested, 1% active | AID 624256, 2012;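 active means normalized GFP-positive differentiation at or above the plate's own cutoff, the solvent-only control mean plus 3 SD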;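 further: cells exposed to compound for four days before flow analysis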
MC4R antagonist: MC4R antagonists of cAMP signaling, primary screen, cell-based, TR-FRET, antagonist arm of biased-ligand search; inhibition, % at 6.5 µM; Melanocortin receptor 4 (Homo sapiens), P32245; AID 540295, 2011; 360,000 tested, 0.48% active; MC4R-expressing cells, MTII-stimulated cAMP, LANCE TR-FRET;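 active means inhibition above its plate's cutoff, the mean of tested wells on that plate plus 3 SD, cut at about 29% in these data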;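 further: 0% = Melanotan II alone and 100% = Melanotan II plus saturating MCL0020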
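System: U2OS-MC4R stable cell line; Technique: Eu-cAMP/anti-cAMP TR-FRET, emission 671 nm; Repeats: single well per compound; Also added: Melanotan II; Dosing: one concentration, 6.5 µM nominal; Schedule: 30-min compound, 1-h challenge, 1-h detection, room temperature.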
Exocytosis inh: LAMP-1 surface exposure blockers, TALL-104 cells – cell-based, flow cytometry, MLPCN library, primary screen. TALL-104 LAMP-1 surface exposure; cells stimulated with thapsigargin and PMA. inhibition, % at 10 µM. 360,000 tested, 0.66% active;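 active means inhibition above about 55%, limit read from the data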
Myeloid diff: inducers of myeloid progenitor differentiation, confirmation, cell-based, GFP/Mac1 flow cytometry, cherry pick 01. calls only. ER-HoxA9 myeloid progenitors, GFP/Mac1 double-positive flow. 2,300 tested, 2% active. AID 651706, 2012. shares compounds with Myeloid diff 2;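 active means share of green or green-and-red cells above 9 and 9% in run 1 or 4 and 3% in run 2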
GFP autofluor: flagged as fluorescent in myeloid differentiation counter-screen; fluorescence response, % (test concentration not listed); ER-HoxA9 myeloid progenitors, no estrogen, GFP autofluorescence flow cytometry; vehicle wells 0%, positive control 100%; shares compounds with Myeloid diff 2; AID 651707; 2,300 tested, 7.4% active;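 active means over 5% cells positive for green fluorescent reporter, or over 2% positive for both it and APC stain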;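 further: range taken on the double positive population between DMSO and positive control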
Active calls of the source: *; i = inactive; x = no result shown; + = active, no number. Only some compounds are listed: those with a hit (about 3.7% of all), similar ones and a draw of the others.

SMILES	MC4R ag barr	EBI2 antag	Myeloid diff 2	MC4R antagonist	Exocytosis inh	Myeloid diff	GFP autofluor
COc1ccc(C2SCCN2S(=O)(=O)c2ccc(NC(C)=O)cc2)cc1 (stereo not given)	-0.2	-5.4	+	15.7	0.3	i	0.0
CC1CC(C)CN(C(=O)C2CCN(S(=O)(=O)c3c(Cl)cccc3Cl)CC2)C1 (stereo not given)	-4.3	-6.3	i	7.5	28.9	x	x
CC1(C)OC(=O)N(CCc2ccccc2)C1(C)O (stereo not given)	1.0	-5.1	i	9.2	-1.2	i	0.0
CCOC(=O)c1ccc(N=c2sc(C(=O)OC)cc(=O)n2C2CC2)cc1	2.2	34.9	i	3.0	-0.1	i	0.2
COc1cc(NCCCNC(C)C)c2nccc(C)c2c1	0.3	-30.9	+	1.8	1.4	i	0.3
Cc1ccc(NC(=O)CN2C(=O)NC(Cc3c[nH]c4ccccc34)C2=O)cc1 (stereo not given)	2.5	-7.2	i	-4.5	-0.2	x	x
Cc1cc(/C=C2/SC(=O)NC2=O)c(C)n1-c1ccc(N2CCOCC2)cc1	2.4	-7.6	i	-1.1	3.2	x	x
COc1ccc(C2C(C(=O)Nc3cccnc3)=C(C)Nc3nc(-c4cccs4)nn32)cc1 (stereo not given)	4.0	10.4	i	12.3	0.8	i	0.9
COc1ccc(CSc2nc(CSC)cc(N3CCOCC3)n2)cc1	0.9	12.0	+	7.2	3.1	i	0.0
CCO[C@H]1OC(C(=O)O)=C[C@@H](c2ccccc2)[C@@H]1CCCO	-1.6	-3.5	i	4.7	-2.9	i	0.0
CN(C(=O)c1cccc(NC(=O)Cc2ccc(NC(=O)C3CCN(C(=O)C4CC4)CC3)cc2)c1)C1CCCCC1	-1.6	-0.2	i	8.0	1.4	i	0.0
O=C(Nc1ccc(F)c(Cl)c1)c1cc(C2CCCN(C(=O)CCc3ccccc3)C2)on1 (stereo not given)	-1.6	18.2	i	9.7	-5.6	x	x
CCOC(=O)C1CCCN(C(=O)CNS(=O)(=O)c2ccc(Br)s2)C1 (stereo not given)	0.4	-17.9	+	-6.4	-1.0	i	0.0
COc1cccc(OCC(O)CN2CCN(c3ccccn3)CC2)c1 (stereo not given)	1.0	2.7	i	4.1	-3.9	x	x
S=C(NNc1ccc2ccccc2c1)NC1CCCCC1	-1.1	45.0*	i	-3.5	0.0	i	0.4
CCC(C)(C)C1CCC2(CC1)NC(=O)N(CC(=O)N(C)CCOc1ccc(Cl)cc1)C2=O (stereo not given)	0.1	-15.5	i	2.2	1.1	x	x
CO/N=C/CC(=O)c1cnc(-c2ccc(Cl)cc2)s1	-1.6	25.1	i	-5.8	0.1	x	x
COc1ccccc1NC(=O)N1CCN(c2cc(-c3ccccc3)nc3ncnn23)CC1	-0.9	17.6	i	9.7	0.3	i	0.0
CCN(CC(=O)Nc1ccc(NC(C)=O)cc1)C(=O)c1cc(S(=O)(=O)N2CCCCCC2)ccc1OC	-1.6	-3.9	i	3.5	-5.8	x	x
Cc1ccc(S(=O)(=O)N2[C@@H](c3ccc4c(c3)OCO4)C(C(=O)O)=C[C@H]2CC2CCCC2)cc1	0.3	-4.1	+	2.4	1.5	i	0.0
COc1ccc2c(c1)OC[C@H]1[C@H]2N2C(=O)c3cc(Cl)ccc3NC(=O)[C@@]2(C)[C@H]1c1ccccc1	0.1	-1.2	i	9.6	2.3	x	x
COc1ccc(-c2ccc(CN3C(CC(C)C)C(=O)N(Cc4cn(CC5CCCCC5)nn4)CCS3(=O)=O)cc2)cc1OC (stereo not given)	0.9	20.3	i	2.3	-0.8	x	x
O=C(c1cc(C2CC2)nn1-c1ccccc1)N1CCN(Cc2ccccc2)CC1	-1.3	-1.1	i	4.3	6.1	x	x
O=C(NC1CCCC1)C(c1ccc(F)cc1)N(Cc1ccccc1Cl)C(=O)CCl (stereo not given)	0.9	-1.2	i	-2.7	3.8	x	x
COc1ccc2c(c1)CCC(C)N2S(=O)(=O)c1ccc(C2CNC(=O)C2)cc1 (stereo not given)	3.6	5.0	x	-4.1	3.6	i	0.0
SMILES	MC4R ag barr	EBI2 antag	Myeloid diff 2	MC4R antagonist	Exocytosis inh	Myeloid diff	GFP autofluor
Cc1ccc(S(=O)(=O)c2nc(S(C)(=O)=O)sc2N2CCOCC2)cc1	0.5	-12.3	i	1.8	3.1	i	0.2
Cc1cccc(NC(=O)c2ccco2)c1C	0.8	1.1	i	15.0	-9.8	i	0.0
Cc1c2ccccc2nc2c(F)c(NCCO)c(F)c(F)c12	-1.4	-18.2	+	-17.4	-2.3	i	78.0*
Cc1cccc(C)c1-n1nnnc1C1(C)CCC(=O)N1CC(F)(F)F (stereo not given)	x	-3.2	i	x	-6.8	x	x
COCCN1CCC(CO)C1 (stereo not given)	0.0	5.7	i	-0.1	-3.1	x	x
O=C(Nc1ccc(S(=O)(=O)N2CCCC2)cc1)C1CC(=O)N(c2ccccc2)C1 (stereo not given)	-1.8	-3.9	i	3.3	-1.9	x	x
O=C(N/N=C/c1ccc[nH]1)c1ccc(COc2cccc3cccnc23)cc1	-0.3	16.9	+	-5.4	-0.9	i	0.5
O=C(NC(=S)Nc1ccc(S(=O)(=O)N2CCCC2)cc1)c1cccs1	-1.7	18.2	i	4.2	-0.7	x	x
COC(=O)C1CCCN1C(=O)c1cccs1 (stereo not given)	0.7	-13.4	+	-0.2	-1.6	i	0.3
COCCn1c(=O)[nH]c(=O)c2c1nc(-c1ccc(-c3ccc(Cl)cc3[N+](=O)[O-])o1)n2Cc1ccccc1	-1.4	8.6	i	13.1	45.7	x	x
CCOC(=O)c1cc2sccc2n1CC(=O)N1CCCc2ccccc21	0.5	4.9	+	18.9	1.3	i	0.0
CC1Nc2ncnc(N3CCOCC3)c2N(Cc2ccccc2)C1=O (stereo not given)	-0.1	-1.1	i	1.1	-2.9	i	0.0
NC1=NC(=O)/C(=C/c2ccc(OCC(=O)O)cc2)S1	-0.2	-5.4	i	1.8	-3.6	x	x
CCn1c(COc2ccccc2C)nnc1SCC(=O)Nc1cc(C)on1	0.6	8.9	+	-6.7	-3.0	i	0.0
Cn1c(=O)c2c(nc(SCC(=O)N3c4ccccc4CCc4ccccc43)n2C)n(C)c1=O	-2.7	6.6	+	12.1	-0.1	i	0.3
CC(C)Cn1cnc2c1c(=O)n(CC(=O)NC(=O)NC(C)(C)C)c(=O)n2Cc1ccccc1	-1.8	-8.1	i	3.0	4.2	x	x
